Calls of active or inactive are those of the source.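 How the source made its calls: active means IC50 below 100 µM in the TR-FRET assay, unless also active in the caspase-3 counter assay; inactive means the rest, including compounds also active in caspase-3.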
Target: Caspase-3 (Homo sapiens) (UniProt P42574)
Test: recombinant caspase-3 enzyme inhibitors – biochemical, Caspase-Glo luminescence, set 4, counter-screen for UBC13 polyubiquitin inhibitor project, SAR follow-up (AID 602401)
Settings: recombinant caspase-3, Caspase-Glo luminescence, 60 min
Procedure, shortened: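 Material: Caspase-3 enzyme. Reagent: Caspase-Glo substrate added as 2X working solution at 0.75X. Schedule: Enzyme-substrate reaction 60 min at room temperature before reading. Measured by: Caspase-Glo luminescence.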

Sequence of Caspase-3 (Homo sapiens) (P42574 whole entry, looked up): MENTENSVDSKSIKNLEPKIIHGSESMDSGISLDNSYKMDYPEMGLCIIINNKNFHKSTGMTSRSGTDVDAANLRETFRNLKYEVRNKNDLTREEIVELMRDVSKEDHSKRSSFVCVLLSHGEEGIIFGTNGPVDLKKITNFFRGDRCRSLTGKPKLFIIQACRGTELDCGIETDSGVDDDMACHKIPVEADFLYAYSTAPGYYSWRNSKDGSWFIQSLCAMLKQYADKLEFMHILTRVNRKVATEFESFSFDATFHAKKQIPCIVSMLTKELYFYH

Compound | IC50
Cc1ccc(NC(=O)C2CCCN(c3ncnc4c3nc3n4CCCCC3)C2)cc1Br (stereo unspecified) | > 100 µM (inactive)
Cc1ccc(NC(=O)C2CCN(c3ncnc4c3nc3n4CCCCC3)CC2)c(Cl)c1 | > 100 µM (inactive)
O=C(NCC1CCN(Cc2ccccc2Cl)CC1)C1CCCN(c2ncnc3c2nc2n3CCCC2)C1 (stereo unspecified) | > 100 µM (inactive)
Cc1ccc(NC(=O)C2CCN(c3ncnc4c3nc3n4CCCC3)CC2)cc1F | > 100 µM (inactive)
O=C(NCC1CCN(Cc2cccc(Cl)c2)CC1)[C@H]1CCCN(c2ncnc3c2nc2n3CCCC2)C1 | > 100 µM (inactive)
O=C(NCc1cccc(Cl)c1)C1CCN(c2ncnc3c2nc2n3CCCCC2)CC1 | > 100 µM (inactive)
O=C(NCCCN1CCN(c2ccc(F)cc2)CC1)C1CCCN(c2ncnc3c2nc2n3CCCCC2)C1 (stereo unspecified) | > 100 µM (inactive)
O=C(NCC1CCN(Cc2cccc(Cl)c2)CC1)[C@H]1CCCN(c2ncnc3c2nc2n3CCCCC2)C1 | > 100 µM (inactive)
Cc1ccc(NC(=O)C2CCN(c3ncnc4c3nc3n4CCCCC3)CC2)cc1F | > 100 µM (inactive)
Cc1ccc(NC(=O)C2CCN(c3ncnc4c3nc3n4CCCCC3)CC2)cc1Cl | > 100 µM (inactive)
O=C(NCc1ccc(Cl)c(Cl)c1)C1CCN(c2ncnc3c2nc2n3CCCC2)CC1 | > 100 µM (inactive)
O=C(Nc1cc(F)ccc1F)C1CCN(c2ncnc3c2nc2n3CCCCC2)CC1 | > 100 µM (inactive)
CC1CC(C)CN(C(=O)C2CCN(c3ncnc4c3nc3n4CCCCC3)CC2)C1 (stereo unspecified) | > 100 µM (inactive)
CC1CCCCN1C(=O)C1CCN(c2ncnc3c2nc2n3CCCCC2)CC1 (stereo unspecified) | > 100 µM (inactive)
O=C(NCC1CCN(Cc2ccc(Cl)c(Cl)c2)CC1)C1CCCN(c2ncnc3c2nc2n3CCCC2)C1 (stereo unspecified) | > 100 µM (inactive)
COc1cc(OC)c(NC(=O)C2CCN(c3ncnc4c3nc3n4CCCCC3)CC2)cc1Cl | > 100 µM (inactive)
CN(CCNC(=O)C1CCN(c2ncnc3c2nc2n3CCCCC2)CC1)Cc1ccccc1 | > 100 µM (inactive)
Cc1cc(C)cc(NC(=O)C2CCCN(c3ncnc4c3nc3n4CCCC3)C2)c1 (stereo unspecified) | > 100 µM (inactive)
O=C(NCc1ccc(Cl)c(Cl)c1)C1CCN(c2ncnc3c2nc2n3CCCCC2)CC1 | > 100 µM (inactive)
O=C(NCC1CCN(Cc2cccc(Cl)c2)CC1)[C@@H]1CCCN(c2ncnc3c2nc2n3CCCC2)C1 | > 100 µM (inactive)
O=C(C1CCN(c2ncnc3c2nc2n3CCCCC2)CC1)N1CCN(Cc2ccccc2)CC1 | > 100 µM (inactive)

Compound | IC50
O=C(NCc1cccc(Cl)c1)C1CCCN(c2ncnc3c2nc2n3CCCC2)C1 (stereo unspecified) | > 100 µM (inactive)
Cc1ccc(NC(=O)C2CCCN(c3ncnc4c3nc3n4CCCC3)C2)cc1F (stereo unspecified) | > 100 µM (inactive)
Cc1cccc(NC(=O)C2CCCN(c3ncnc4c3nc3n4CCCC3)C2)c1 (stereo unspecified) | > 100 µM (inactive)
Cc1c(Cl)cccc1NC(=O)C1CCN(c2ncnc3c2nc2n3CCCCC2)CC1 | > 100 µM (inactive)
Cc1ccc(NC(=O)C2CCCN(c3ncnc4c3nc3n4CCCC3)C2)cc1Br (stereo unspecified) | > 100 µM (inactive)
O=C(NCC1CCN(Cc2cccc(Cl)c2)CC1)C1CCCN(c2ncnc3c2nc2n3CCCC2)C1 (stereo unspecified) | > 100 µM (inactive)
Cc1cccc(NC(=O)C2CCN(c3ncnc4c3nc3n4CCCCC3)CC2)c1C | > 100 µM (inactive)
O=C(NCC1CCN(Cc2ccc(Cl)c(Cl)c2)CC1)C1CCCN(c2ncnc3c2nc2n3CCCCC2)C1 (stereo unspecified) | > 100 µM (inactive)
Cc1cccc(NC(=O)C2CCN(c3ncnc4c3nc3n4CCCCC3)CC2)c1 | > 100 µM (inactive)
O=C(NCC1CCN(Cc2ccc(Cl)cc2)CC1)C1CCCN(c2ncnc3c2nc2n3CCCC2)C1 (stereo unspecified) | > 100 µM (inactive)
Cc1ccc(NC(=O)C2CCCN(c3ncnc4c3nc3n4CCCCC3)C2)cc1F (stereo unspecified) | > 100 µM (inactive)
O=C(NCC1CCN(Cc2ccc(Cl)cc2)CC1)C1CCCN(c2ncnc3c2nc2n3CCCCC2)C1 (stereo unspecified) | > 100 µM (inactive)
O=C(NCc1ccc(Cl)c(Cl)c1)C1CCCN(c2ncnc3c2nc2n3CCCC2)C1 (stereo unspecified) | > 100 µM (inactive)
O=C(NCC1CCN(Cc2cccc(Cl)c2)CC1)[C@@H]1CCCN(c2ncnc3c2nc2n3CCCCC2)C1 | > 100 µM (inactive)
O=C(NCC1CCN(Cc2ccccc2Cl)CC1)C1CCCN(c2ncnc3c2nc2n3CCCCC2)C1 (stereo unspecified) | > 100 µM (inactive)
O=C(Nc1cccc(Cl)c1)C1CCN(c2ncnc3c2nc2n3CCCCC2)CC1 | > 100 µM (inactive)
O=C(NCC1CCN(Cc2ccc(F)cc2)CC1)C1CCCN(c2ncnc3c2nc2n3CCCCC2)C1 (stereo unspecified) | > 100 µM (inactive)
Cc1cc(C)cc(NC(=O)C2CCN(c3ncnc4c3nc3n4CCCCC3)CC2)c1 | > 100 µM (inactive)
Cc1cccc(NC(=O)C2CCCN(c3ncnc4c3nc3n4CCCCC3)C2)c1 (stereo unspecified) | > 100 µM (inactive)
O=C(NCCCN1CCCCC1)C1CCN(c2ncnc3c2nc2n3CCCCC2)CC1 | > 100 µM (inactive)
O=C(NCCCN1CCN(c2ccccc2)CC1)C1CCCN(c2ncnc3c2nc2n3CCCCC2)C1 (stereo unspecified) | > 100 µM (inactive)

Continued, values first:

IC50 | Compound
> 100 µM (inactive) | O=C(c1ccco1)N1CCN(C(=O)C2CCN(c3ncnc4c3nc3n4CCCCC3)CC2)CC1
69 µM | Cc1cccc(NC(=O)C2CCN(c3ncnc4c3nc3n4CCCC3)CC2)c1
> 100 µM (inactive) | CC1CCCC(C)N1CCCNC(=O)C1CCCN(c2ncnc3c2nc2n3CCCCC2)C1 (stereo unspecified)
> 100 µM (inactive) | O=C(Nc1ccc(F)c(Cl)c1)C1CCN(c2ncnc3c2nc2n3CCCCC2)CC1
> 100 µM (inactive) | Cc1ccc(NC(=O)C2CCN(c3ncnc4c3nc3n4CCCC3)CC2)cc1Br
> 100 µM (inactive) | O=C(Nc1ccc(CN2CCCCC2)cc1)C1CCN(c2ncnc3c2nc2n3CCCCC2)CC1
> 100 µM (inactive) | Cc1cc(Cl)ccc1NC(=O)C1CCN(c2ncnc3c2nc2n3CCCCC2)CC1
> 100 µM (inactive) | O=C(NCC1CCN(Cc2cccc(Cl)c2)CC1)C1CCCN(c2ncnc3c2nc2n3CCCCC2)C1 (stereo unspecified)
> 100 µM (inactive) | O=C(C1CCN(c2ncnc3c2nc2n3CCCCC2)CC1)N1CCN(c2ncccn2)CC1
> 100 µM (inactive) | Cc1ccc(NC(=O)C2CCN(c3ncnc4c3nc3n4CCCC3)CC2)cc1C
> 100 µM (inactive) | Cc1ccc(NC(=O)C2CCN(c3ncnc4c3nc3n4CCCCC3)CC2)cc1Br
> 100 µM (inactive) | CCCN1CCN(C(=O)C2CCN(c3ncnc4c3nc3n4CCCCC3)CC2)CC1
> 100 µM (inactive) | Cc1cc(C)cc(NC(=O)C2CCN(c3ncnc4c3nc3n4CCCC3)CC2)c1
> 100 µM (inactive) | COc1ccc(Cl)cc1NC(=O)C1CCN(c2ncnc3c2nc2n3CCCCC2)CC1
> 100 µM (inactive) | Cc1cccc(N2CCN(CCCNC(=O)C3CCCN(c4ncnc5c4nc4n5CCCCC4)C3)CC2C)c1 (stereo unspecified)
> 100 µM (inactive) | O=C(C1CCN(c2ncnc3c2nc2n3CCCCC2)CC1)N1CCN(c2ccccc2)CC1
> 100 µM (inactive) | Cc1ccc(NC(=O)C2CCCN(c3ncnc4c3nc3n4CCCC3)C2)cc1C (stereo unspecified)

IC50 | Compound
> 100 µM (inactive) | O=C(C1CCN(c2ncnc3c2nc2n3CCCCC2)CC1)N1CCN(c2ccc(F)cc2)CC1
> 100 µM (inactive) | CCC1CCCCN1CCCNC(=O)C1CCN(c2ncnc3c2nc2n3CCCCC2)CC1 (stereo unspecified)
> 100 µM (inactive) | Cc1ccc(C)c(N2CCN(CCCNC(=O)C3CCCN(c4ncnc5c4nc4n5CCCCC4)C3)CC2)c1 (stereo unspecified)
63.4 µM | O=C(NCc1cccc(Cl)c1)C1CCN(c2ncnc3c2nc2n3CCCC2)CC1
> 100 µM (inactive) | O=C(C1CCN(c2ncnc3c2nc2n3CCCCC2)CC1)N1CCN(c2ccccn2)CC1
> 100 µM (inactive) | COc1ccccc1N1CCN(CCCNC(=O)C2CCCN(c3ncnc4c3nc3n4CCCCC3)C2)CC1 (stereo unspecified)
> 100 µM (inactive) | O=C(NCc1ccc(Cl)c(Cl)c1)C1CCCN(c2ncnc3c2nc2n3CCCCC2)C1 (stereo unspecified)
> 100 µM (inactive) | Cc1cc(C)cc(NC(=O)C2CCCN(c3ncnc4c3nc3n4CCCCC3)C2)c1 (stereo unspecified)
> 100 µM (inactive) | O=C(NCc1cccc(Cl)c1)C1CCCN(c2ncnc3c2nc2n3CCCCC2)C1 (stereo unspecified)
> 100 µM (inactive) | O=C(NCC1CCN(Cc2ccccc2F)CC1)C1CCCN(c2ncnc3c2nc2n3CCCCC2)C1 (stereo unspecified)
> 100 µM (inactive) | O=C(C1CCN(c2ncnc3c2nc2n3CCCCC2)CC1)N1CCOCC1
> 100 µM (inactive) | Cc1ccc(NC(=O)C2CCN(c3ncnc4c3nc3n4CCCCC3)CC2)cc1C
> 100 µM (inactive) | Cc1ccc(C)c(CN2CCC(CNC(=O)C3CCCN(c4ncnc5c4nc4n5CCCCC4)C3)CC2)c1 (stereo unspecified)
> 100 µM (inactive) | COc1cc(Cl)c(C)cc1NC(=O)C1CCN(c2ncnc3c2nc2n3CCCCC2)CC1
> 100 µM (inactive) | COc1ccc(NC(=O)C2CCN(c3ncnc4c3nc3n4CCCCC3)CC2)cc1Cl
> 100 µM (inactive) | O=C(C1CCN(c2ncnc3c2nc2n3CCCCC2)CC1)N1CCC(Cc2ccccc2)CC1
> 100 µM (inactive) | Cc1ccccc1CN1CCC(CNC(=O)C2CCCN(c3ncnc4c3nc3n4CCCCC3)C2)CC1 (stereo unspecified)

— PubChem BioAssay AID602401 (Sanford-Burnham Center for Chemical Genomics, 2012)
